Where “and” joins values, the source holds several entries; their conditions need not be identical. Equal entries are not always repeated.

In series [1] the target is PI3-kinase p110-delta/p85-alpha (Homo sapiens, UniProt O00329). As to the kind of experiment: Inhibition of human p110delta catalytic subunit/p85alpha using PIP2 as substrate after 30 mins in presence of ATP at 2xKm concentration by TR-FRET assay. Format: protein-complex assay. The method in brief:
(§1)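 Class I PI3K isoforms assayed in vitro for kinase inhibition with ATP at 2Km steady-state concentration; IC50 values averaged over at least 2 determinations.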
(Time-resolved FRET reads energy transfer from a long-lived donor to a nearby acceptor.)

For series [2], the target named is Phosphatidylinositol 4,5-bisphosphate 3-kinase catalytic subunit gamma isoform (Homo sapiens, UniProt P48736). Description: Inhibition of human full length p110gamma using PIP2 as substrate after 30 mins in presence of ATP at 2xKm concentration by TR-FRET assay.
For series [3], the target named is PI3-kinase p110-alpha/p85-alpha (Homo sapiens, UniProt P42336). Description: Inhibition of human full length p110alpha/p85alpha using PIP2 as substrate after 30 mins in presence of ATP at 2xKm concentration by TR-FRET assay. Type of series: protein-complex assay. Summed up: as §1
Series [4] in a line: Dissociation constant, acidic pKa of compound. Type of series: physicochemical.
The nature of series [5]: Volume of distribution at steady state in cynomolgus monkey at 1 mg/kg administered as iv infusion for 30 mins and measured after 24 hrs by ESI-LC/MS/MS analysis. Format: ADME, organism-based, Macaca fascicularis. The conditions noted are these: in vivo, read-out: Vdss.
Series [6] is described as follows: Oral bioavailability in Sprague-Dawley rat at 5 mg/kg dosed via gavage after 24 hrs by ESI-LC/MS/MS analysis. Format: ADME, organism-based. The conditions noted are these: in vivo.
Series [7] addresses T1, Phosphatidylinositol 4,5-bisphosphate 3-kinase catalytic subunit beta isoform (Homo sapiens, UniProt P42338). Description: Inhibition of PI3Kbeta in PTEN-deficient human LNCaP C4-2 cells assessed as reduction in AKT phosphorylation at Ser473 residue after 2 hrs by mesoscale assay. Type of series: cell-based. The method in brief: (§2)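 Cellular readout: pAKT1 Ser473 normalized to total AKT1, expressed as units pAKT1 Ser473 per nanogram total AKT1; cells treated under serum-free conditions.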

The nature of series [8]: Protein binding in rhesus monkey plasma at 1 mg/kg administered as iv infusion for 30 mins and measured after 24 hrs by ESI-LC/MS/MS analysis. Type of series: ADME, organism-based, Macaca mulatta. Particulars: read-out: PPB (converted).
For series [9], the target named is T1, Phosphatidylinositol 4,5-bisphosphate 3-kinase catalytic subunit beta isoform. Description: Inhibition of PI3Kbeta in PTEN-deficient human MDA-MB-415 cells assessed as reduction in AKT phosphorylation at Ser473 residue after 2 hrs by mesoscale assay. Type of series: cell-based. The method in brief: as §2
The nature of series [10]: Protein binding in Beagle dog plasma at 1 mg/kg administered as iv infusion for 30 mins and measured after 24 hrs by ESI-LC/MS/MS analysis. Format: ADME, organism-based, Canis lupus familiaris. Particulars: read-out: PPB (converted).
Series [11] can be described thus: Volume of distribution at steady state in rhesus monkey at 1 mg/kg administered as iv infusion for 30 mins and measured after 24 hrs by ESI-LC/MS/MS analysis. Type of series: ADME, organism-based, Macaca mulatta. Particulars: in vivo, read-out: Vdss.
Series [12] deals with T1, Phosphatidylinositol 4,5-bisphosphate 3-kinase catalytic subunit beta isoform. As to the kind of experiment: Inhibition of PI3Kbeta in PTEN-deficient human LNCAP cells assessed as reduction in AKT phosphorylation at Ser473 residue after 2 hrs by mesoscale assay. Type of series: cell-based. The method in brief: as §2
The target in series [13] is Voltage-gated inwardly rectifying potassium channel KCNH2 (Homo sapiens, UniProt Q12809). Description: Inhibition of human ERG. Summed up:
(§3)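 Binding-assay format used to measure inhibition of major human CYP450 enzymes and hERG.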

The nature of series [14]: Clearance in cynomolgus monkey at 1 mg/kg administered as iv infusion for 30 mins and measured after 24 hrs by ESI-LC/MS/MS analysis. Type of series: ADME, organism-based, Macaca fascicularis. Particulars: in vivo.
Series [15] in a line: Protein binding in Sprague-Dawley rat plasma at 1 mg/kg administered as iv infusion for 30 mins and measured after 24 hrs by ESI-LC/MS/MS analysis. The conditions noted are these: read-out: PPB (converted). Type of series: ADME, organism-based.
The target of a further series is CYP450 (Homo sapiens, UniProt P04798+P05177+P05181+P08684+P10632+P10635+P11509+P11712+P13584+P20813+P20815+P20853+P24462+P24903+P33260+P33261+P51589+P78329+P98187+Q02928+Q08477+Q16678+Q16696+Q5TCH4+Q6VVX0+Q7Z449+Q8TAV3+Q96SQ9+Q9HB55). As to the kind of experiment: Inhibition of human CYP450. Format: ADME, protein assay. The method in brief:
as §3

The nature of series [16]: Oral bioavailability in cynomolgus monkey at 5 mg/kg dosed via gavage after 24 hrs by ESI-LC/MS/MS analysis. Type of series: ADME, organism-based, Macaca fascicularis. Particulars: in vivo.
In series [17] the target is T1, Phosphatidylinositol 4,5-bisphosphate 3-kinase catalytic subunit beta isoform. Description: Inhibition of PI3Kbeta in PTEN-deficient human ZR-75-1 cells assessed as reduction in AKT phosphorylation at Ser473 residue after 2 hrs by mesoscale assay. Format: cell-based. Summed up: as §2
For series [18] the target is unchanged. As to the kind of experiment: Inhibition of PI3Kbeta in PTEN-deficient human PC3 cells assessed as reduction in AKT phosphorylation at Ser473 residue after 2 hrs by mesoscale assay. Type of series: cell-based, PC-3. Summed up: as §2
Series [19] is described as follows: Protein binding in cynomolgus monkey plasma at 1 mg/kg administered as iv infusion for 30 mins and measured after 24 hrs by ESI-LC/MS/MS analysis. Particulars: read-out: PPB (converted). Type of series: ADME, organism-based, Macaca fascicularis.
A short description of series [20]: Genotoxicity in Salmonella typhimurium by Ames test. Type of series: toxicity. Particulars: salmonella enterica subsp. enterica serovar typhimurium. (In general: The Ames test uses bacterial strains that need an amino acid and regain growth without it when mutated back.)
Another series has as its target Cytochrome P450 3A4 (Homo sapiens, UniProt P08684). As to the kind of experiment: Inhibition of human CYP3A4. Format: ADME.
Series [21] in a line: Apparent permeability across basolateral to apical side in human Caco2 cells at 10 uM after 1 to 2 hrs by LC/MS/MS analysis. Particulars: Caco-2. Format: ADME, cell-based.
The nature of series [22]: Clearance in human hepatocytes at 1 uM measured up to 250 mins by UHPLC-HRMS analysis. Type of series: ADME, cell-based, Hepatocyte. Particulars: 250 min, 1 µM.
The nature of series [23]: Apparent permeability across apical to basolateral side in human Caco2 cells at 10 uM after 1 to 2 hrs by LC/MS/MS analysis. Type of series: ADME, cell-based. Particulars: Caco-2. Background: Passage across Caco-2 layers is used to estimate intestinal permeability.
A further series has as its target PI3K p110 beta/p85 alpha (Homo sapiens, UniProt P42338). As to the kind of experiment: Inhibition of recombinant human full-length N-terminal His6-tagged p110beta/human recombinant full-length untagged p85alpha expressed in baculovirus infected Sf21 insect cells using PIP2 as substrate after 30 mins in presence of ATP at 2xKm concentration by TR-FRET assay. Summed up: as §1

Sequence of PI3-kinase p110-delta/p85-alpha (P27986 whole entry, canonical isoform): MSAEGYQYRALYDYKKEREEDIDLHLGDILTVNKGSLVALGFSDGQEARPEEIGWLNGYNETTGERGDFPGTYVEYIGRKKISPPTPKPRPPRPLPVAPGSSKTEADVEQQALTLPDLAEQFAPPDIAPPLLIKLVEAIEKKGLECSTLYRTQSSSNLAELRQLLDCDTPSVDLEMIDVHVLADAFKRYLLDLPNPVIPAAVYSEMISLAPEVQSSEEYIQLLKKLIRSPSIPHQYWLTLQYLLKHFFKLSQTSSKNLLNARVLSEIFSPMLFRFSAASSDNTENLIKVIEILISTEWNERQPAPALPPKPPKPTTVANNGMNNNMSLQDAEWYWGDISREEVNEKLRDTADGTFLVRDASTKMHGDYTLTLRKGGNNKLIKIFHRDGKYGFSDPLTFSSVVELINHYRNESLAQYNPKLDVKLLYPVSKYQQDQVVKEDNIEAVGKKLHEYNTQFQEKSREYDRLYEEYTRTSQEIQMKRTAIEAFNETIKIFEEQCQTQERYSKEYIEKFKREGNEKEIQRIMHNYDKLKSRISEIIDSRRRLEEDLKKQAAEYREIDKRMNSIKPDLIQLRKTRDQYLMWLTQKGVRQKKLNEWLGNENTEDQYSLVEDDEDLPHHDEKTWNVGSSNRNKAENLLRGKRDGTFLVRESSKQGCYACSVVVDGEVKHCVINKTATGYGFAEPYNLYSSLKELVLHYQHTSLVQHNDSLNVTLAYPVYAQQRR
Sequence of PI3-kinase p110-delta/p85-alpha (O00329 whole entry, canonical isoform): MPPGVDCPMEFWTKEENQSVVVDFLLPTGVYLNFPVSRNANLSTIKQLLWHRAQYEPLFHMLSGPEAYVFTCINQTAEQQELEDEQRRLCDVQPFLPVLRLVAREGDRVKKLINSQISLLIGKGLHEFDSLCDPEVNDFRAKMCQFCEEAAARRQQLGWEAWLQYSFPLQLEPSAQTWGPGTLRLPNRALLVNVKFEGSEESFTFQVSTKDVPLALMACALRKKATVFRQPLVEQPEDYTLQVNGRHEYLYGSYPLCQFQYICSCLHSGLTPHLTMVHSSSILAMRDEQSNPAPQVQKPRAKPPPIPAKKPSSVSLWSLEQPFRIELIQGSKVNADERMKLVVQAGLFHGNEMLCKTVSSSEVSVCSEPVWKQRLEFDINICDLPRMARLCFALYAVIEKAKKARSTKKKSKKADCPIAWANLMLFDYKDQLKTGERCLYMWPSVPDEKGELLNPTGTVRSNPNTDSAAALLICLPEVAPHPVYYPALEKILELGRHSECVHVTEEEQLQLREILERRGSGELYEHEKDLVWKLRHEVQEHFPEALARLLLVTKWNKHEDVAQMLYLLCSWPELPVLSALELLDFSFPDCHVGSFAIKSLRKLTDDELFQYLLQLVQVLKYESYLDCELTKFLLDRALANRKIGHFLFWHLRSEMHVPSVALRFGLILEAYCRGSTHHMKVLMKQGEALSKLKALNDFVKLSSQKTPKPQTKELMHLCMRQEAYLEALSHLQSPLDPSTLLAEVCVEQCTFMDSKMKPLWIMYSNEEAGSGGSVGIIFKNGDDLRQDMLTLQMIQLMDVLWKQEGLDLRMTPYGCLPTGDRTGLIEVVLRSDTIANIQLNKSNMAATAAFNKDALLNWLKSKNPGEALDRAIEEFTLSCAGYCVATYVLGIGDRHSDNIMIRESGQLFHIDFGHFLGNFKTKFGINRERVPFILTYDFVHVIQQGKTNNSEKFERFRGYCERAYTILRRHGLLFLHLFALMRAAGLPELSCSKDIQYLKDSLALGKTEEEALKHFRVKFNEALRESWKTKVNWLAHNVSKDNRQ
Sequence of PI3-kinase p110-alpha/p85-alpha (P27986 whole entry): as the sequence (P27986 whole entry, canonical isoform) above
Sequence of PI3-kinase p110-alpha/p85-alpha (P42336 whole entry): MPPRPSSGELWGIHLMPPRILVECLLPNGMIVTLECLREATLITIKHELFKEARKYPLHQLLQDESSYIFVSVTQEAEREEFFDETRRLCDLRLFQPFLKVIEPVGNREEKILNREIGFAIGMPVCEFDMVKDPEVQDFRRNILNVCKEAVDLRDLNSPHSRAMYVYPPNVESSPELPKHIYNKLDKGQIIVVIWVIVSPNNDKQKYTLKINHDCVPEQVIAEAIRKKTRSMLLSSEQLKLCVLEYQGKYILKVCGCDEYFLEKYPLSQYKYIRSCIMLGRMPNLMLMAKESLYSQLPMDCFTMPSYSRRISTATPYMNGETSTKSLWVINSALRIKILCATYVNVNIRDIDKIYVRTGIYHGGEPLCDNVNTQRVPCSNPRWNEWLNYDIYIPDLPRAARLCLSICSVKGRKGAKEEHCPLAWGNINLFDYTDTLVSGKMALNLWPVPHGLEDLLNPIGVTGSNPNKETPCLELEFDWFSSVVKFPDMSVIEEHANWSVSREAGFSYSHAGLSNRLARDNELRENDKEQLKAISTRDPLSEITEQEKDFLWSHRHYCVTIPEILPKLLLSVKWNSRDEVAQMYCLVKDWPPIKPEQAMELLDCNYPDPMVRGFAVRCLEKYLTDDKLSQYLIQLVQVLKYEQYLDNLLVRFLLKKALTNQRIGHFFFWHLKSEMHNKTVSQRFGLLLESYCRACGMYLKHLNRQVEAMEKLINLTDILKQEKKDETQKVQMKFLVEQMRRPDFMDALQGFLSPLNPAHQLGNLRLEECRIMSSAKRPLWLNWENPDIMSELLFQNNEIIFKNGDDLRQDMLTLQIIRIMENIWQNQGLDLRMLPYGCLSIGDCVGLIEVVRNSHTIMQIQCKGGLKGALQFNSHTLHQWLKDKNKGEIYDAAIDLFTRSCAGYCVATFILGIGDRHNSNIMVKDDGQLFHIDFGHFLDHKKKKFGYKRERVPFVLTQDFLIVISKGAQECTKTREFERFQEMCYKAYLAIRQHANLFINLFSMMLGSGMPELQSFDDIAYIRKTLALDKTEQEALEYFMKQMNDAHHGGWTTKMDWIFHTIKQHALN
Sequence of Cytochrome P450 3A4 (P08684 whole entry): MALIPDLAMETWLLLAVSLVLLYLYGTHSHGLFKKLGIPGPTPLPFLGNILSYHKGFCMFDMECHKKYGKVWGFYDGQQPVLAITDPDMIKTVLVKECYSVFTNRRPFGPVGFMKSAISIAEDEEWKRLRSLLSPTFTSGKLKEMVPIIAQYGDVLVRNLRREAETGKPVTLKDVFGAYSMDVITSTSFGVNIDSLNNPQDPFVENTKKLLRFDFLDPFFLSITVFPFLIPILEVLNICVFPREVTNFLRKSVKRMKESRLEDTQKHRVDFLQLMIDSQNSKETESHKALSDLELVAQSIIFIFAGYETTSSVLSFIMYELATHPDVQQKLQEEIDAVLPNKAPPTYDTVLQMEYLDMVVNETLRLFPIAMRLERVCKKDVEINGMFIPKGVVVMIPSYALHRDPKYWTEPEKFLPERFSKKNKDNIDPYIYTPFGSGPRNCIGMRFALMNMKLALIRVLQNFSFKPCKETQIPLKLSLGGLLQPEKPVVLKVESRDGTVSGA
T1 sequence (P42338 whole entry, canonical isoform): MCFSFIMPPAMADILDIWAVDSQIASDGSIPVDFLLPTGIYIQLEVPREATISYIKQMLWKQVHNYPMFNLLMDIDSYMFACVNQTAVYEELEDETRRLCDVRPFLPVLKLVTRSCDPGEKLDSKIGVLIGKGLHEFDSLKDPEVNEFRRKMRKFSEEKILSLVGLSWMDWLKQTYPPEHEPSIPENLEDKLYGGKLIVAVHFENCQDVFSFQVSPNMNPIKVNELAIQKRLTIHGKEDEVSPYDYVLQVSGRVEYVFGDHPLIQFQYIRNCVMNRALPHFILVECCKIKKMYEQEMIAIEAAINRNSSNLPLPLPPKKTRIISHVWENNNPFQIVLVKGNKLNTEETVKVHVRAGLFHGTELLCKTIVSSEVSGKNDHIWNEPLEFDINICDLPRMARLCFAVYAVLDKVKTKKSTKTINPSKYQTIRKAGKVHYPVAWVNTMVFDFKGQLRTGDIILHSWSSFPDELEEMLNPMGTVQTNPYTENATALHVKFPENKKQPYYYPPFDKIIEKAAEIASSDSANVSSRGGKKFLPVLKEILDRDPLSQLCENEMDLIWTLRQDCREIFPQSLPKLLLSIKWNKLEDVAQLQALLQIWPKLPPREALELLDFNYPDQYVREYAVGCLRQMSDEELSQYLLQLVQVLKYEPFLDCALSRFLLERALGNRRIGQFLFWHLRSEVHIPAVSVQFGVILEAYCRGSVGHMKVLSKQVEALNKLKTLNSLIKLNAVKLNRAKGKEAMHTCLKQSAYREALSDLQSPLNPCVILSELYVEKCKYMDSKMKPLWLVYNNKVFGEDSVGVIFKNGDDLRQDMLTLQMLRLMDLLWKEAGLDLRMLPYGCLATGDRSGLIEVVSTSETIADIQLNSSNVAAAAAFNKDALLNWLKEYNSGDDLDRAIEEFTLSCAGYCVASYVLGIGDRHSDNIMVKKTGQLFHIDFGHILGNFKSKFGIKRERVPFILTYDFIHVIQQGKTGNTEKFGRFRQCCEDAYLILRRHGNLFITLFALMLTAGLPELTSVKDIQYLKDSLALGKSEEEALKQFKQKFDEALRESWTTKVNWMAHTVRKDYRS
Sequence of PI3K p110 beta/p85 alpha (P27986 whole entry): as the sequence (P27986 whole entry, canonical isoform) above
Sequence of PI3K p110 beta/p85 alpha (P42338 whole entry): as the sequence (P42338 whole entry, canonical isoform) above

For `Cc1cc(C(C)Nc2ccccc2)c2nc(N3CCOCC3)cc(=O)n2c1` (stereo unspecified), the IC50 (commonly the midpoint of a concentration-inhibition curve) is 500 nM in [1], > 10000 nM in series [2] and 7600 nM in [3].

As to `Cc1nc2c(-c3nnc[nH]3)cc(-c3ccnc(N)c3F)cc2n1-c1ccnc2c(F)ccc(F)c12`, in series [4], the pKa (usually the pH at which an ionisable group is half protonated) was determined as 4.8. In addition, the Vd in series [5] came out at 0.5 L/kg; in series [11], 0.6 L/kg. In addition, the results for the bioavailability in series [6] and in series [16] were 60% and 64%, respectively. Further, the concentration giving a half-maximal response (EC50) (usually the concentration needed to bring the measured effect to its halfway point) was found to be 15 nM in series [7]; 12 nM in series [9]; 53 nM in [12]; 6 nM in [17]; 9 nM in series [18]. The fraction unbound at 24 h is 0.07 in series [8], 0.08 in [10], 0.19 in series [15] and 0.06 in series [19]. In addition, the IC50 (in [13]; at CYP450; against Cytochrome P450 3A4) was > 25000 nM each time. Further, the clearance (usually the volume of plasma or blood freed of the substance per unit of time) in series [14] was 2.17 mL/min/kg. Also, the Activity result in series [20] is reported as “Non-Toxic”. Also, the basolateral-to-apical permeability (Papp B→A) (usually the apparent permeability from the basolateral to the apical side of a cell layer) at 10 µM in [21] was found to be 31 ×10⁻⁶ cm/s.

Regarding `Cc1nc2c(-c3nnc[nH]3)cc(-c3ccnc(C(F)F)c3)cc2n1-c1ccnc2c(F)ccc(F)c12`, the results for the IC50 in series [1], in series [2] and in series [3] were 402 nM, 9420 nM and 680 nM, respectively.

As to `Cc1nc2c(-c3nnc[nH]3)cc(-c3c(F)cnc(N)c3F)cc2n1-c1ccnc2c(F)ccc(F)c12`, the IC50 in [1] is 1660 nM; in series [2], > 10000 nM; in series [3] it was 2520 nM.

In [4], `Cc1nc2c(-c3nnc[nH]3)cc(-c3ccncc3)cc2n1-c1ccnc2c(F)ccc(F)c12` returned a pKa of 5.3. In addition, the CLH in series [22] is 4 mL/min/kg and 10.2 mL/min/kg. Further, the IC50 in series [2] is > 10000 nM; against Cytochrome P450 3A4, 1000 nM.

Consider `Clc1cccc2c(-n3cnc4c(-c5ncn[nH]5)cc(-c5ccncc5)cc43)ccnc12`, for which the results for the IC50 in [1], in series [2] and in series [3] were 100 nM, 5300 nM and 350 nM, respectively.

As to `CNc1nccc(-c2cc(-c3nnc[nH]3)c3nc(C)n(-c4ccnc5c(F)ccc(F)c45)c3c2)c1F`, the IC50 in series [1], in series [2] and in series [3] was > 10000 nM throughout.

`Cc1cc(-c2cc(-c3nnc[nH]3)c3nc(C)n(-c4ccnc5c(F)ccc(F)c45)c3c2)ccn1` came in with a pKa in series [4] of 5.9. The IC50 in series [1] is 300 nM and 122 nM and 1110 nM; in series [2] it was > 10000 nM; against Cytochrome P450 3A4 it was 19000 nM.

Turning to `Cc1nccc(-c2cc(-c3nnc[nH]3)c3nc(C)n(-c4ccnc5c(F)ccc(F)c45)c3c2)n1`, the IC50 came out at 35 nM in [1], 2720 nM in series [2] and 55 nM in series [3].

In turn, `Cc1nc2c(-c3nnc[nH]3)cc(-c3ccnc(N)c3)cc2n1-c1ccnc2c(F)ccc(F)c12` had a pKa in series [4] of 6.1. In addition, the Papp A→B – broadly, how fast a substance crosses the layer from the apical side – at 10 µM in [23] amounted to 1.7 ×10⁻⁶ cm/s. Also, the IC50 is > 10000 nM in [2] and > 25000 nM on Cytochrome P450 3A4. The Papp B→A at 10 µM in series [21] was determined as 18 ×10⁻⁶ cm/s.

For `Cc1cc(-c2cc(-c3nnc[nH]3)c3nc(C)n(-c4ccnc5c(F)ccc(F)c45)c3c2)ncn1`, the IC50 in series [1] was 1140 nM; in [2], > 10000 nM; in [3], 1270 nM.

Consider `Cc1nc2c(-c3nnc[nH]3)cc(-c3ccnc(N)c3Cl)cc2n1-c1ccnc2c(F)ccc(F)c12`, for which the values for the IC50 in [1], in series [2] and in [3] were 297 nM, > 10000 nM and 890 nM, respectively.

For the compound `Cc1c(-c2cc(-c3nnc[nH]3)c3nc(C)n(-c4ccnc5c(F)ccc(F)c45)c3c2)ccnc1N`, the IC50 is 2860 nM on PI3K p110 beta/p85 alpha, > 10000 nM in series [1], > 10000 nM in series [2] and > 10000 nM in series [3].

Turning to `Cc1nc2c(-c3nnc[nH]3)cc(-c3ccnc(Cl)c3)cc2n1-c1ccnc2c(F)ccc(F)c12`, the half-inhibitory concentration (IC50) came out at 52 nM in series [1], 6270 nM in series [2] and 75 nM in series [3].

`Clc1cccc2c(-n3cnc4c(-c5nnc[nH]5)cc(N5CCOCC5)cc43)ccnc12`: the figures for the IC50 in series [1], in series [2] and in series [3] were 12 nM, 350 nM and 60 nM, respectively.

With `Cc1cc(-c2cc(-c3nnc[nH]3)c3nc(C)n(-c4ccnc5c(F)ccc(F)c45)c3c2)cc(N)n1`, the IC50 in series [1] was 2590 nM; in series [2], > 10000 nM; in [3] it was 6840 nM.

For `Cc1nc2c(-c3nnc[nH]3)cc(-c3cc(N)ncc3F)cc2n1-c1ccnc2c(F)ccc(F)c12`, the IC50 was 302 nM in series [1], > 10000 nM in series [2] and 1500 nM in [3].

`C[C@@H](Nc1cc(F)cc(F)c1)c1cc(C(=O)N(C)C)cc2c(=O)cc(N3CCOCC3)oc12` [AZD-8186]: the IC50 came out at 36 nM in series [1], 6000 nM in series [2] and 450 nM in [3].

The values above are taken from ChEMBL document CHEMBL4616704, “Discovery of an Atropisomeric PI3Kβ Selective Inhibitor through Optimization of the Hinge Binding Motif” (ACS Med Chem Lett, 2020).
